We go through 27 compounds from ChEMBL document CHEMBL4028906, “Allosteric Inhibitors of SHP2 with Therapeutic Potential for Cancer Treatment” (J Med Chem, 2017).

Activity calls are given as the source filed them. No cut-off for these calls is given here.

For one test, the target named is T1, Tyrosine-protein phosphatase non-receptor type 11 (Homo sapiens) (UniProt Q06124).
T1 sequence (whole entry): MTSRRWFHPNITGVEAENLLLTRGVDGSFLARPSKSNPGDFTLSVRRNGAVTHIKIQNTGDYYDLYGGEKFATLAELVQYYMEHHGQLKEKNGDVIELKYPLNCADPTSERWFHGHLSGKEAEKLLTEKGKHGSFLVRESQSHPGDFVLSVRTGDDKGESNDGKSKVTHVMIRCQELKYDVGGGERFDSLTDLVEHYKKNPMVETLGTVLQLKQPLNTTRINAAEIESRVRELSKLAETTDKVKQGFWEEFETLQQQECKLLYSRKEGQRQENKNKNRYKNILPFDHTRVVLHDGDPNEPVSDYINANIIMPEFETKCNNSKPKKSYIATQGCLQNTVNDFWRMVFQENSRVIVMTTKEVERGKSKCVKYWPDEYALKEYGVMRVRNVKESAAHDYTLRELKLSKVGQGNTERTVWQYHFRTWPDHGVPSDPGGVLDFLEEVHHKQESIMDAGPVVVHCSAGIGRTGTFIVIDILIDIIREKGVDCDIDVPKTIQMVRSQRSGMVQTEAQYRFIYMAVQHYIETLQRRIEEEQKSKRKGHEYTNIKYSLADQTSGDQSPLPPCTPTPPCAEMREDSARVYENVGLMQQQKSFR
The test can be described thus: Allosteric inhibition of SHP2 in human NCI-H661 cells assessed as downregulation of phosphorylated ERK1/2 levels at 20 uM after 2 hrs by Western blot analysis. Type of test: cell-based. The procedure, abridged: (§1)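 NCI-H661 cells in 6-well plates exposed to inhibitor 2 h at 37 °C. RIPA lysates separated by SDS-PAGE, transferred to PVDF, milk-blocked, probed overnight at 4 °C for pERK1/2, ERK1/2, pAKT and AKT. Repeated at least three times.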
For orientation: Immunoblotting shows a protein as a band on a membrane.
Regarding `CC1(N)CCN(c2nc(-c3cc4ccccc4s3)cs2)CC1`, the inhibition entry is “inactive”.

The target in a further test is Tyrosine-protein phosphatase non-receptor type 11 (Homo sapiens, UniProt Q06124). The test can be described thus: Allosteric inhibition of SHP2 PTP domain (unknown origin) expressed in Escherichia coli BL21(DE3) using DIFMUP as substrate preincubated for 20 mins followed by substrate addition measured after 20 mins by phosphatase assay. The procedure, abridged:
(§2)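 His-tagged SHP2 constructs expressed in E. coli BL21(DE3) (0.5 mM IPTG, 5 h, 30 °C) and Ni-column purified. 1.5 nM enzyme preincubated 20 min at room temperature with compound in 0.1 M sodium acetate pH 5.0. DIFMUP then added, 20 min further, fluorescence at 358/455 nm. Eight 3-fold dilutions, duplicate wells, IC50 from at least three independent experiments.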
Take `CC1(C)CC(Nc2nc(-c3ccccc3)cs2)CC(C)(C)N1`: the IC50 (commonly the point on the concentration scale where inhibition reaches its midpoint) was > 100 µM.

Test system in another test: not listed separately
The test can be described thus: Allosteric inhibition of SHP2 E76A mutant (unknown origin) expressed in Escherichia coli BL21(DE3) using DIFMUP as substrate preincubated for 20 mins followed by substrate addition measured after 20 mins by phosphatase assay. Set-up: species or system Homo sapiens. An outline of the steps: as §2
`CC1(N)CCN(c2nc(-c3ccc4cc(C#N)ccc4c3)cs2)CC1` showed an IC50 of 1.37 µM.
In turn, `CC1(N)CCN(c2nc(-c3ccc(-c4ccc(O)cc4)cc3)cs2)CC1` came in with an IC50 of 20.3 µM.
Still for that read-out and setting: the same measure for `COC(=O)c1ccc(-c2cccc(-c3csc(N4CCC(C)(N)CC4)n3)c2)cc1`: 3.28 µM.
The same measure, in the same setting: with `CC1(N)CCN(c2nc(-c3ccc4cc(C(=O)O)ccc4c3)cs2)CC1` the figure was 51.7 µM; with `CC1(N)CCN(c2nc(-c3ccc(-c4ccc(F)cc4)cc3)cs2)CC1`, 14.2 µM.
`CC1(N)CCN(c2nc(-c3ccc4cc(CO)ccc4c3)cs2)CC1`: the IC50 was > 100 µM.
Still for that read-out and setting: with `CC1(N)CCN(c2nc(-c3ccc4cc(F)ccc4c3)cs2)CC1` the figure was 1.27 µM.
The compound `c1ccc2cc(-c3csc(NC4CCNC4)n3)ccc2c1` (stereo unspecified) came in with an IC50 of 1.65 µM.
The same measure, in the same setting: with `CC1(N)CCN(c2nc(-c3cccc(-c4ccc(C#N)cc4)c3)cs2)CC1` the figure was 1.76 µM; with `CC1(N)CCN(c2nc(-c3ccc4ccccc4c3)cs2)CC1`, 1.48 µM.
Regarding `CC1(N)CCN(c2nc(-c3ccc4cc(Cl)ccc4c3)cs2)CC1`, inhibition was half-maximal at 2.68 µM (IC50).
The same measure, in the same setting: the same measure for `CC1(N)CCN(c2nc(-c3cc4ccccc4s3)cs2)CC1`: > 100 µM; for `CN1CCC(Nc2nc(-c3ccc4ccccc4c3)cs2)CC1`: 2.81 µM.
Same read-out and setting: the same measure for `COc1ccc2cc(-c3csc(N4CCC(C)(N)CC4)n3)ccc2c1`: 2.46 µM.
Same read-out and setting: the same measure for `CC1(C)CC(Nc2nc(-c3ccc4ccccc4c3)cs2)CC(C)(C)N1`: 2.55 µM.
In turn, `c1ccc2cc(-c3csc(NC4CCNCC4)n3)ccc2c1` displayed an IC50 of 0.73 µM.
The same measure, in the same setting: with `CC1(C)CC(Nc2nc(-c3ccc(-c4ccccc4)cc3)cs2)CC(C)(C)N1` the figure was 5.32 µM; with `CC1CN(c2nc(-c3ccc4ccccc4c3)cs2)CC(C)N1` (stereo unspecified), 12.3 µM; with `NCC1CCCN(c2nc(-c3ccc4ccccc4c3)cs2)C1` (stereo unspecified), 52.8 µM.
In turn, `CC1(N)CCN(c2nc(-c3cnc4ccccc4c3)cs2)CC1` gave an IC50 of 52.3 µM.
The same measure, in the same setting: the same measure for `CC1(N)CCN(c2nc(-c3cccc4c3oc3ccccc34)cs2)CC1`: 46.5 µM.
Turning to `CC1(C)CC(Nc2nc(-c3cccc(-c4ccccc4)c3)cs2)CC(C)(C)N1`, the midpoint of inhibition, the IC50, lay at 3.27 µM.
`CC1(N)CCN(c2cnc(-c3cccc(Cl)c3Cl)c(N)n2)CC1` returned an IC50 of 0.12 µM.
Same read-out and setting: with `CC1(C)CC(Nc2nc(-c3ccccc3)cs2)CC(C)(C)N1` the figure was 19.1 µM; with `CC1(N)CCN(c2nc(-c3cccc(-c4ccccc4)c3)cs2)CC1`, 3.62 µM.
Same read-out and setting: with `c1ccc2cc(-c3csc(NCC4CCCNC4)n3)ccc2c1` (stereo unspecified) the figure was 1.49 µM; with `COC(=O)c1ccc2cc(-c3csc(N4CCC(C)(N)CC4)n3)ccc2c1`, 1.08 µM.

The target of the next test is T1, Tyrosine-protein phosphatase non-receptor type 11 (Homo sapiens). The test can be described thus: Allosteric inhibition of SHP2 in human SF268 cells stably expressing Yap-Luc reporter assessed as reduction in YAP transcriptional activity at 3 to 12 uM after 12 hrs by Yap-luciferase reporter gene assay. Type of test: cell-based. The procedure, abridged:
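SF268 cells stably carrying a Yap-Luc reporter, in RPMI-1640 on 96-well plates, given inhibitor at 3, 6 and 12 μM on day 1. After 12 h, lysates read for Renilla luciferase, normalized to CellTiter-Glo signal; mean±s.d., n=3.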
In general terms: Reporter assays use an easily measured gene product as a stand-in for the process of interest.
For the compound `CC1(N)CCN(c2nc(-c3cc4ccccc4s3)cs2)CC1`, the inhibition result was “inactive”.

The next test has the same target. The test can be described thus: Allosteric inhibition of SHP2 in human NCI-H661 cells assessed as downregulation of phosphorylated AKT levels at 20 uM after 2 hrs by Western blot analysis. The format is cell-based. The procedure, abridged: as §1
As to `CC1(N)CCN(c2nc(-c3cc4ccccc4s3)cs2)CC1`, the inhibition entry was “inactive”.
